pKi: −log10 of the molar value. Converted amounts (≈) assume the structure as drawn. The source made the active and inactive calls. The calls are words filed in the database; no cut-off is given here.
Key:
Escherichia coli [1] = assay: Antibacterial activity against 5 x 10^5 CFU/ml CMY-30 producing Escherichia coli MC4100 harboring plasmid AC-cmy30 by microdilution method; assay type: functional
How it was run: (§1)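 Broth microdilution MIC in Mueller-Hinton broth with an inoculum of 5 × 10^5 CFU/ml. Isogenic E. coli MC4100 strains (vector control or carrying CMY-2 or CMY-30) were tested in parallel.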

Escherichia coli [2] = assay: Antibacterial activity against 5 x 10^5 CFU/ml CMY-2 producing Escherichia coli MC4100 harboring plasmid AC-cmy2 by microdilution method; assay type: functional; how it was run: as §1
[3] = Inhibition of Escherichia coli MC4100 Beta-Lactamase CMY-30 using cephalothin as reporter substrate
[4] = (§2) Inhibition of Escherichia coli MC4100 Beta-Lactamase CMY-2 using cephalothin as reporter substrate
Escherichia coli [5] = assay: Antibacterial activity against 5 x 10^5 CFU/ml Escherichia coli MC4100 harboring plasmid ACYC184 by microdilution method; assay type: functional; how it was run: as §1
Escherichia coli [6] = assay: Antibacterial activity against 5 x 10^5 CFU/ml CMY-30 producing Escherichia coli MC4100 harboring plasmid AC-cmy30 by microdilution method in presence of 2 ug/ml clavulanic acid; assay type: functional
How it was run: (§3)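 Broth microdilution MIC in Mueller-Hinton broth with an inoculum of 5 × 10^5 CFU/ml. Clavulanic acid was held at a fixed 2 μg/ml. Isogenic E. coli MC4100 strains (vector control or carrying CMY-2 or CMY-30) were tested in parallel.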

Escherichia coli [7] = assay: Antibacterial activity against 5 x 10^5 CFU/ml CMY-2 producing Escherichia coli MC4100 harboring plasmid AC-cmy2 by microdilution method in presence of 2 ug/ml clavulanic acid; assay type: functional; how it was run: as §3
Escherichia coli [8] = assay: Antibacterial activity against 5 x 10^5 CFU/ml Escherichia coli MC4100 harboring plasmid ACYC184 by microdilution method in presence of 2 ug/ml clavulanic acid; assay type: functional; how it was run: as §3
Escherichia coli [9] = assay: Inhibition of Escherichia coli DH5alpha beta-lactamase CMY-2 assessed as aztreonam hydrolysis
How it was run: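 Agar bioassay on MH agar seeded with E. coli DH5α indicator (10^5 CFU/ml), with 30 μg aztreonam disks. Purified cephalosporinase (700 ng in 10 μl phosphate buffer) was applied near each disk. Plates were incubated 18 h at 35°C and read for distortion of the inhibition zone against control disks.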

Escherichia coli [10] = assay: Activity of Escherichia coli MC4100 Beta-Lactamase CMY-30 harboring Val211?Gly211 mutation
How it was run: (§4)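 Enzyme source was E. coli MC4100 carrying high-copy plasmids pB-cmy30 or pB-cmy2. Enzyme was released by sonication in 20 mM Tris, pH 7.4, then purified by Q- and S-Sepharose ion exchange to >95% purity by SDS-PAGE. Values are means of four independent measurements. For some β-lactams, Km was obtained as Ki using cephalothin as reporter substrate.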

Escherichia coli [11] = assay: Ratio of Kcat to Km for Escherichia coli MC4100 Beta-Lactamase CMY-30 harboring Val211?Gly211 mutation; how it was run: as §4
Escherichia coli [12] = assay: Activity of Escherichia coli MC4100 Beta-Lactamase CMY-2
How it was run: (§5)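 CMY-2 purified from E. coli MC4100 carrying high-copy plasmid pB-cmy2. Cells in 20 mM Tris pH 7.4 sonicated, then Q- and S-Sepharose ion exchange, >95% pure by SDS-PAGE. Kinetic constants are means of four independent measurements. For some β-lactams Km was determined as Ki with cephalothin as reporter substrate.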

Escherichia coli [13] = assay: Ratio of Kcat to Km for Escherichia coli MC4100 Beta-Lactamase CMY-2; how it was run: as §5
Escherichia coli [14] = assay: as §2
Escherichia coli [15] = assay: Antibacterial activity against 5 x 10^5 CFU/ml CMY-30 producing Escherichia coli MC4100 harboring plasmid AC-cmy30 by microdilution method in presence of 4 ug/ml Tazobactam; assay type: functional
How it was run: (§6)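 Broth microdilution MICs in Mueller-Hinton broth, inoculum 5 × 10^5 CFU/ml. Isogenic E. coli MC4100 strains carrying CMY-30, CMY-2 or no CMY gene were tested in parallel. Tazobactam was held at a fixed 4 μg/ml.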

Escherichia coli [16] = assay: Antibacterial activity against 5 x 10^5 CFU/ml CMY-2 producing Escherichia coli MC4100 harboring plasmid AC-cmy2 by microdilution method in presence of 4 ug/ml Tazobactam; assay type: functional; how it was run: as §6
Escherichia coli [17] = assay: Antibacterial activity against 5 x 10^5 CFU/ml Escherichia coli MC4100 harboring plasmid ACYC184 by microdilution method in presence of 4 ug/ml Tazobactam; assay type: functional; how it was run: as §6

| SMILES | MIC (Escherichia coli [1]) [µg/mL] | MIC (Escherichia coli [2]) [µg/mL] | pKi [3] | pKi [4] | MIC (Escherichia coli [5]) [µg/mL] | kcat (Escherichia coli [10]) [s⁻¹] | kcat/Km (Escherichia coli [11]) [M⁻¹ s⁻¹] | kcat (Escherichia coli [12]) [s⁻¹] | kcat/Km (Escherichia coli [13]) [M⁻¹ s⁻¹] | further results |
| --- | --- | --- | --- | --- | --- | --- | --- | --- | --- | --- |
| CO/N=C(\C(=O)N[C@@H]1C(=O)N2C(C(=O)[O-])=C(C[N+]3(C)CCCC3)CS[C@H]12)c1csc(N)n1 | 0.25 (≈ 0.52 µM) | 0.25 (≈ 0.52 µM) | – | – | – | – | – | – | – | – |
| C[C@]1(/C=C\C#N)[C@H](C(=O)O)N2C(=O)C[C@H]2S1(=O)=O | – | – | 6.70 | 7.00 | – | – | – | – | – | – |
| CC1(C)S[C@@H]2[C@H](NC(=O)[C@H](N)c3ccc(O)cc3)C(=O)N2[C@H]1C(=O)O [AMOXICILLIN] | > 512 | > 512 | – | – | 4 (≈ 10.9 µM) | – | – | – | – | MIC (Escherichia coli [6]): > 512 µg/mL; MIC (Escherichia coli [7]): > 512 µg/mL; MIC (Escherichia coli [8]): 4 µg/mL |
| C[C@H]1[C@H](NC(=O)/C(=N\OC(C)(C)C(=O)O)c2csc(N)n2)C(=O)N1S(=O)(=O)O [AZTREONAM] | 128 (≈ 294 µM) | 16 (≈ 36.7 µM) | 7.77 | 8.68 | – | – | – | – | – | Activity (Escherichia coli [9]): Active |
| N[C@@H](C(=O)N[C@@H]1C(=O)N2C(C(=O)O)=C(Cl)CS[C@H]12)c1ccccc1 [CEFACLOR ANHYDROUS] | > 512 | > 512 | – | – | 2 (≈ 5.44 µM) | – | – | – | – | – |
| CO/N=C(\C(=O)N[C@@H]1C(=O)N2C(C(=O)O)=C(COC(C)=O)CS[C@H]12)c1csc(N)n1 [CEFOTAXIME] | 256 (≈ 562 µM) | 16 (≈ 35.1 µM) | 6.52 | 8.30 | 0.12 (≈ 0.263 µM) | 1.7 | 5.7e+06 | < 0.01 | < 2e+06 | – |
| CO[C@@]1(NC(=O)Cc2cccs2)C(=O)N2C(C(=O)O)=C(COC(N)=O)CS[C@@H]21 [CEFOXITIN] | > 512 | > 512 | 6.77 | 6.82 | 2 (≈ 4.68 µM) | 0.28 | 1.6e+06 | 0.35 | 2.3e+06 | – |
| CC(C)(O/N=C(\C(=O)N[C@@H]1C(=O)N2C(C(=O)[O-])=C(C[n+]3ccccc3)CS[C@H]12)c1csc(N)n1)C(=O)O [CEFTAZIDIME] | > 512 | 128 (≈ 234 µM) | 6.85 | 7.70 | 0.25 (≈ 0.457 µM) | 0.4 | 2.9e+06 | 0.01 | 500000 | – |
| CO/N=C(\C(=O)N[C@@H]1C(=O)N2C(C(=O)O)=C(COC(N)=O)CS[C@H]12)c1ccco1 [CEFUROXIME] | > 512 | > 512 | – | – | 2 (≈ 4.71 µM) | – | – | – | – | – |
| CC(=O)OCC1=C(C(=O)O)N2C(=O)[C@@H](NC(=O)Cc3cccs3)[C@H]2SC1 [CEPHALOTHIN] | > 512 | > 512 | – | – | 2 (≈ 5.04 µM) | 256 | 1e+07 | 267 | 1.6e+07 | Km (Escherichia coli [10]): 26 µM; Km (Escherichia coli [12]): 17 µM |
| Cc1onc(-c2ccccc2Cl)c1C(=O)N[C@@H]1C(=O)N2[C@@H]1SC(C)(C)[C@@H]2C(=O)O [CLOXACILLIN] | – | – | 8.64 | 9.70 | – | – | – | – | – | – |
| CC1(C)S[C@@H]2[C@H](NC(=O)Cc3ccccc3)C(=O)N2[C@H]1C(=O)O [PENICILLIN G] | – | – | 6.22 | – | – | 23 | 3.8e+07 | 24 | 4e+07 | Km (Escherichia coli [14]): 0.6 µM |
| CCN1CCN(C(=O)N[C@@H](C(=O)N[C@@H]2C(=O)N3[C@@H]2SC(C)(C)[C@@H]3C(=O)O)c2ccccc2)C(=O)C1=O [PIPERACILLIN] | 64 (≈ 124 µM) | 128 (≈ 247 µM) | – | – | 0.5 (≈ 0.966 µM) | – | – | – | – | MIC (Escherichia coli [15]): 16 µg/mL; MIC (Escherichia coli [16]): 16 µg/mL; MIC (Escherichia coli [17]): 0.5 µg/mL |
| C[C@]1(Cn2ccnn2)[C@H](C(=O)O)N2C(=O)C[C@H]2S1(=O)=O [TAZOBACTAM] | – | – | < 6.00 | 6.10 | – | – | – | – | – | – |
| CC1(C)S[C@@H]2[C@H](NC(=O)[C@H](C(=O)O)c3ccsc3)C(=O)N2[C@H]1C(=O)O [TICARCILLIN] | > 512 | > 512 | – | – | 2 (≈ 5.2 µM) | – | – | – | – | MIC (Escherichia coli [6]): > 512 µg/mL; MIC (Escherichia coli [7]): > 512 µg/mL; MIC (Escherichia coli [8]): 1 µg/mL |

Source: ChEMBL document CHEMBL1649546, “Extended-spectrum properties of CMY-30, a Val211Gly mutant of CMY-2 cephalosporinase” (Antimicrob Agents Chemother, 2009)
